From the M2OR odorant receptor database

What was measured:
Conditions in all cases: stereoisomer not certain
O56A4 I247A = test system: O56A4 I247A
Method in brief: (§1)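 Transient luciferase assays in mammalian cell lines were common, though methods varied by source. The values come from published papers and their supplementary material, with extra details from the original authors when needed. Responsive refers to a measured signal the original authors judged statistically different from baseline, and non-responsive (inactive) to the remainder.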

O56A4 I247V = test system: O56A4 I247V
Method in brief: as §1

O56A4 = test system: O56A4
Method in brief: as §1

O56A5 V104L = test system: O56A5 V104L
Method in brief: as §1

O56B1 C106R L214F = test system: O56B1 C106R L214F
Method in brief: as §1

O56B1 L214F = test system: O56B1 L214F
Method in brief: as §1

O56B4 = test system: O56B4
Method in brief: as §1

O5AC2 = test system: O5AC2
Method in brief: as §1

O5AK2 M92I = test system: O5AK2 M92I
Method in brief: as §1

O5AN1 C142Y L289F = test system: O5AN1 C142Y L289F
Method in brief: as §1

Measured: odorant receptor agonist call;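 further: active if original authors judged signal statistically different from baseline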

O56A5 V104L, sequence (as listed by the source, stated change not applied): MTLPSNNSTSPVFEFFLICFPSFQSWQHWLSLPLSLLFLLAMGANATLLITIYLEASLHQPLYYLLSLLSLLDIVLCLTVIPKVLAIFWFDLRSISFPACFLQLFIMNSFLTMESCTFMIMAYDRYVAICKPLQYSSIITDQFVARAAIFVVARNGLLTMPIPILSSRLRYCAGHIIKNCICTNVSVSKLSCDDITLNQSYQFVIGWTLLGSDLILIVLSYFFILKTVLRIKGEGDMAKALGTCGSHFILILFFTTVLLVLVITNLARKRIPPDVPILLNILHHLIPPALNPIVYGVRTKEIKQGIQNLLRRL
O56A4 I247A, sequence (as listed by the source, stated change not applied): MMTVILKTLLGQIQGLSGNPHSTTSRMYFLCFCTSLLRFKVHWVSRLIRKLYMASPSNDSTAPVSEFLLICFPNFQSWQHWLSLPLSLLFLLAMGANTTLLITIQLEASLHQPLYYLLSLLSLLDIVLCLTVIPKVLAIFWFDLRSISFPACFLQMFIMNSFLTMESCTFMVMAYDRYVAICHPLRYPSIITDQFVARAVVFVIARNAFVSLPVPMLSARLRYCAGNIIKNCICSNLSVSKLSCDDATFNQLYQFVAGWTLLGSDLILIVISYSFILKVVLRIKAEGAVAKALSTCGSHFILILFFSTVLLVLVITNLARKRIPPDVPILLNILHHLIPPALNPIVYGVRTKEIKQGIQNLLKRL
O56B1 L214F, sequence (as listed by the source, stated change not applied): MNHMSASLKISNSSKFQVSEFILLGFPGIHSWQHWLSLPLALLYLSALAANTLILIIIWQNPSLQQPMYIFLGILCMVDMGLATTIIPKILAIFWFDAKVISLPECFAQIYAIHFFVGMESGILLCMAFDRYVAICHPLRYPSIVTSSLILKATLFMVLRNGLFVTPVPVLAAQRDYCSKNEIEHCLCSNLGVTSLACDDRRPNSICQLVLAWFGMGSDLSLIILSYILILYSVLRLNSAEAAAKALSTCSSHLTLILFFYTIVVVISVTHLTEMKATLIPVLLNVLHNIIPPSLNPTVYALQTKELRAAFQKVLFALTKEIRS
O5AK2 M92I, sequence (as listed by the source, stated change not applied): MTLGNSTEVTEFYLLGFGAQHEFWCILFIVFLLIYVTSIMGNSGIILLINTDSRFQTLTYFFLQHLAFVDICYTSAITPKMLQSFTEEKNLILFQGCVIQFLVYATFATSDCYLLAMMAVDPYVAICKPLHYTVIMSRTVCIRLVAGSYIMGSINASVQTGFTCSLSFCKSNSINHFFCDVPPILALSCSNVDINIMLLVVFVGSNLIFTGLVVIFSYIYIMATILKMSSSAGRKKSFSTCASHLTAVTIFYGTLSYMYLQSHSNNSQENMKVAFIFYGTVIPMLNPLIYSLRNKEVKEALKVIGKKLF
O56B4, sequence (as listed by the source): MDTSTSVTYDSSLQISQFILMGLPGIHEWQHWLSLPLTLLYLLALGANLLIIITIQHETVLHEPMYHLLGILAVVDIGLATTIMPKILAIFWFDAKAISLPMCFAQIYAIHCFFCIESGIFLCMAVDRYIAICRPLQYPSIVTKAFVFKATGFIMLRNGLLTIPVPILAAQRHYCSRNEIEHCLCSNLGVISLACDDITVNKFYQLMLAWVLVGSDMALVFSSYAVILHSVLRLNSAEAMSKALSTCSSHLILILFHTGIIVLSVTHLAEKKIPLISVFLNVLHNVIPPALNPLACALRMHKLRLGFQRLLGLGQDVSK
O56A4 I247V, sequence (as listed by the source, stated change not applied): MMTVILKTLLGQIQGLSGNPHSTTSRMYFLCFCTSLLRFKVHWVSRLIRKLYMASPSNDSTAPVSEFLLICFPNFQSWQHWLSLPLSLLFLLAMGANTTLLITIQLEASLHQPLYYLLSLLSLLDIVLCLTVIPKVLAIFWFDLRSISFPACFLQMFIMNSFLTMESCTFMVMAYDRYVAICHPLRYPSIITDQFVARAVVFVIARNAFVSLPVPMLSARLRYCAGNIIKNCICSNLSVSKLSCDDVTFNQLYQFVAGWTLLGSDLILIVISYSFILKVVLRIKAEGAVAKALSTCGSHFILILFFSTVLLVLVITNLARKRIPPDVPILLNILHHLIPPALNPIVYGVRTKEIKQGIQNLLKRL
O56A4, sequence (as listed by the source): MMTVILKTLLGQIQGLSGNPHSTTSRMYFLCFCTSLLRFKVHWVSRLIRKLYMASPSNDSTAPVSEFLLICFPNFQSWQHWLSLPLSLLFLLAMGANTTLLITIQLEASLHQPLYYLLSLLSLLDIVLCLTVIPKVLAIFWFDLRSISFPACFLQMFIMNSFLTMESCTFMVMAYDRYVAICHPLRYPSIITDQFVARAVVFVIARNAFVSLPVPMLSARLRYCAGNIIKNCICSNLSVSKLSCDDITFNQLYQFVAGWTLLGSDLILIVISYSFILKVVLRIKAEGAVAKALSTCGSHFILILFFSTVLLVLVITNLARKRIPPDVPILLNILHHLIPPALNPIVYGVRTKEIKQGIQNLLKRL
O5AC2, sequence (as listed by the source): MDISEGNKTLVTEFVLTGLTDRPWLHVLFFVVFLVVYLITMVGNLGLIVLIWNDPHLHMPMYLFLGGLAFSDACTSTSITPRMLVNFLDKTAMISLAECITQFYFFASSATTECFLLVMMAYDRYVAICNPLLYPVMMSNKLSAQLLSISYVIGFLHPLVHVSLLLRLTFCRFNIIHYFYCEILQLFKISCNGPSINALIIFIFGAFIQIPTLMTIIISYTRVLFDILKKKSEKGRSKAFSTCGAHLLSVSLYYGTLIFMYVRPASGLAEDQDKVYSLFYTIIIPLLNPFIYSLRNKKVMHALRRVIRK

C=CCOC(=O)Cc1ccccc1
inactive: all assays above
